The list is not random: actives were taken first. Their share in the collection is about 1.9%.
CXCR6 block: CXCR6 receptor inhibitors, primary screen, cell-based, beta-arrestin, luminescence, CHO-K1 PathHunter, 1536-well; C-X-C chemokine receptor type 6 (Homo sapiens), O00574; inhibition, % at 20 µM; hit rate 0.36% among 360,000; AID 602244, 2012; in the data active means inhibition above about 34%, passing the limit was not always enough;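 further: antagonist mode with CXCL16 agonist at 10 nM final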
EBI2 antag: EBI2 receptor antagonists, beta-arrestin recruitment, primary screen, cell-based, luminescence, 7a,25-OHC stimulation, uHTS. G-protein coupled receptor 183 (Homo sapiens), P32249. 7a,25-OHC stimulated. inhibition, % at 5 µM. hit rate 0.81% among 360,000; in the data active means inhibition above about 38%;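 further: enzyme fragment complementation signal reports receptor beta-arrestin coupling in cells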
Target sequence (P32249 whole entry, looked up, the tested form may be a part): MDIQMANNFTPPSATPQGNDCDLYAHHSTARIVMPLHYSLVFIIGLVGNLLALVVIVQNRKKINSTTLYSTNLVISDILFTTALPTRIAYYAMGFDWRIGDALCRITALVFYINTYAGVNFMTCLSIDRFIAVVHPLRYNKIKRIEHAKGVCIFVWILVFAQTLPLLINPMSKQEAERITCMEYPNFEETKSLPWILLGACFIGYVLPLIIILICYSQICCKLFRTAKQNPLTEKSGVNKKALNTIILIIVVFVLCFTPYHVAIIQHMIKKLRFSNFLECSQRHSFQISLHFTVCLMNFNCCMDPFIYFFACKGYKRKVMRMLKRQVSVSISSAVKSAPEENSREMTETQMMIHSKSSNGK
APJ antag: antagonists of human apelin receptor APJ, primary screen, CHO-K1 cells, beta-arrestin complementation, luminescence; inhibition, % at 20 µM; P35414; hit rate 0.32% among 330,000;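 active means inhibition above about 40% at 20 µM, limit read from the data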;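 further: cells challenged with 10 nM apelin-13 agonist together with compound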
TAG inh: inhibitors of triacylglycerol accumulation, primary screen, cell-based, uHTS, fluorescence, H9c2; inhibition, % at 12.5 µM; hit rate 0.66% among 230,000; H9c2 cells, Nile Red lipid (TAG) fluorescence; cells loaded with 200 µM oleic acid; AID 651582, 2012;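 active means pattern-corrected inhibition of lipid staining of at least 50% with the nuclear-stain viability signal not falling by more than 50%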
CCR6 antag: CCR6 receptor antagonists, primary screen, cell-based, CHO-K1, luminescence, beta-arrestin, uHTS; CHO-K1 CCR6 PathHunter beta-arrestin, CCL20-stimulated; inhibition, % at 20 µM; hit rate 0.49% among 340,000; AID 493098, 2011;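 active means compounds whose inhibition of the agonist-driven luminescence signal at 20 µM reaches about 50%, limit read from the data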;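 further: cells stimulated with CCL20 at 14 nM final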
APJ ag: agonists of human apelin receptor APJ, primary screen, CHO-K1 cells, PathHunter beta-arrestin, luminescence; 0% DMSO wells, 100% apelin; activation, % at 20 µM; hit rate 0.11% among 330,000;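 active means activation more than six SD over the plate average, tested at 20 µM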
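system = engineered CHO-K1 APJ arrestin reporter cells | input = 1000 cells per well | timing = overnight seeding, 90 min compound at 25 °C, 1 h detection | measured by = enzyme-fragment complementation luminescence | read-out = beta-arrestin recruitment to APJ as agonist activity, luminescent signal | control set = negative DMSO alone, positive Apelin-13 at 10 nM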
A number is an active result; - = inactive; . = no result given.

SMILES	CXCR6 block	EBI2 antag	APJ antag	TAG inh	CCR6 antag	APJ ag
CC(=O)c1cccc(NC(=S)NC(=O)c2cncc(Br)c2)c1	-	-	-	-	56.0	-
Cc1nc2c(-c3ccc(Cl)cc3)c(C)[nH]n2c(=O)c1Cc1ccccc1	43.1	-	-	-	-	-
COc1cc(N=Nc2ccc(Br)cc2)cc(C=O)c1O	53	-	.	-	.	.
O=c1c2ccccc2n(Cc2ccc(Cl)cc2)c(=O)n1Cc1ccco1	-	77	-	-	-	-
CCC(=O)NC(c1ccc(C)cc1)c1cc(Cl)c2cccnc2c1O (centres undefined)	-	-	-	-	56	-
CCC(C(=O)OCC(=O)Nc1cc(Cl)ccc1Cl)c1ccccc1 (centres undefined)	-	-	42	.	-	-
COc1ccc(COc2cc(-c3cccc(OC)c3)nc3ccc(NC(=O)c4ccccc4)cc23)cc1	-	-	-	.	-	-
Cc1cccc(CS(=O)(=O)c2nnc([C@H](Cc3ccccc3)NC(=O)OC(C)(C)C)o2)c1	61	-	-	.	91	-
Cc1cc(CNC[C@H]2O[C@@H](n3cnc4c(N)ncnc43)[C@H](O)[C@@H]2O)no1	-	-	.	-	.	.
CSc1ccccc1C(=O)N1CCN(c2ccc(F)cc2)CC1	-	-	-	-	-	-
Cc1ccc2c(c1)c1ccc3c(c1n2C)C(=O)C=CC3=O	60	-	-	.	106	-
Cc1cc(N2C(=O)C(O)=C(C(=O)c3cc4ccccc4o3)C2c2cccc(Br)c2)no1 (centres undefined)	-	-	-	.	-	-
CC(=O)N1CCN(C(=O)c2oc3ccccc3c2C)CC1	-	-	-	.	-	-
COc1cc2cc(C(=O)Nc3ccc4c(c3)OCCO4)[nH]c2cc1OC	-	-	-	.	-	-
Cc1cc(C)c(NC(=O)CNC(=O)CN(C)Cc2ccc(Br)s2)c(C)c1	-	-	-	-	-	-
CCOC(=S)SCC(=O)Nc1nc(-c2ccc(Br)cc2)cs1	-	69	-	.	-	-
COc1ccccc1CNC(=O)Cn1c(=O)c2cccn2c2cccnc21	-	-	-	.	-	-
O=C(N/N=C/c1cc([N+](=O)[O-])cc([N+](=O)[O-])c1O)C(O)(c1ccccc1)c1ccccc1	39.3	-	-	-	-	-
CSc1ncccc1C(=O)Nc1cccc(S(=O)(=O)N(C)c2ccccc2)c1	-	-	-	-	-	-
COc1cc(/C=C2\SC(=S)N(N3CCOCC3)C2=O)cc(OC)c1OC	-	-	-	.	-	-
Cc1ccc(S(=O)(=O)N2CC3=C(C2)C2CC2(C)C3)cc1 (centres undefined)	-	-	.	.	.	.
CC1(C(=O)NS(=O)(=O)c2ccc(Cl)cc2)CCN1C(=O)CCc1ccccc1 (centres undefined)	-	-	.	-	.	.
O=C(/C=C/c1ccc2c(c1)OCCO2)N1CCN(c2ccc(F)cc2)CC1	-	44.3	-	.	-	-
COC/C=C/C1=CC2=CC(=O)C(C)(OC(=O)c3cnc4ccccc4n3)C(=O)C2=CO1 (centres undefined)	.	.	-	.	.	-
O=C1N(c2ccc(Cl)c(Cl)c2)CN(Cc2ccccc2)CN1n1cnnc1	-	-	-	.	-	-
O=C(NCc1ccco1)c1ccc(Cn2c(=O)c3ccccc3n(Cc3ccc(Cl)cc3)c2=O)cc1	-	-	-	-	-	-
Cc1nc(NC(=O)CSc2nnnn2Cc2ccccc2)sc1C	-	-	-	-	86	-
Oc1ccc(N=Nc2ccc3c(c2)OCO3)c2ccccc12	.	.	58	.	.	-
CC(C)(C)C(=O)Cn1ncc(Br)c(Br)c1=O	-	-	.	-	-	.
CNc1ccc(/C=C(\C#N)c2ccccn2)cc1[N+](=O)[O-]	-	-	-	-	-	-

Screens deposited in PubChem BioAssay by Sanford-Burnham Center for Chemical Genomics.
